Data taken from PMC11003489 (Journal of Enzyme Inhibition and Medicinal Chemistry, 2023).

What was measured:
[1] = system: normal human lung fibroblasts (Wi-38); experiment: MTT cytotoxicity screening on normal human lung fibroblasts; type: cell-based; conditions: WI-38, 72 h, read-out: Wi-38 EC50
Summary of the method: (§1)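 A549 and Wi-38 cells, sourced from the National Cancer Institute (Cairo), grown in RPMI-1640 with L-glutamine, 10% FBS and 1% penicillin-streptomycin at 37 °C, 5% CO2. Seeded in triplicate at 5 × 10^4 cells, then exposed next day to test compound at 0.01, 0.1, 1, 10 and 100 µM. Viability measured by MTT relative to untreated control, and IC50 computed.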

[2] = system: human lung cancer A549 cells; experiment: MTT cytotoxicity screening on human lung cancer cells; type: cell-based; conditions: for IC50: Homo sapiens, A549, 72 h, read-out: A549 IC50; for SI (selectivity index): ratio of IC50 values against Wi-38 and A549 cells
Summary of the method: as §1

[3] = molecular target: CDK2 (Homo sapiens, UniProt P24941); experiment: In vitro CDK2 inhibition, CDK2 luminescence kinase assay kit; type: biochemical

| Structure (SMILES) | EC50 [1] | IC50 [2] | SI (selectivity index) [2] | % inhibition ± SD at [10 μM] of CDK2 ([3]; 10 μM) | IC50 ([3]; CDK2 IC50, serial dilutions 0.01–10 μM, mean ± SD of three replicates) | inhibition at 10 µM ([3]; read-out: % inhibition ± SD at [10 μM] of CDK2, 10 μM) |
| --- | --- | --- | --- | --- | --- | --- |
| O=C(c1nc2ccccc2[nH]1)[C@H]1[C@H](c2ccc(Br)cc2)C2CC3CCCCC3N2[C@@]12c1ccccc1-c1nc3ccccc3nc12 (stereo partly drawn) [Compound 6d, (1H-Benzo[d]imidazol-2-yl)((1'R,2'S,11R)-1'-(4-bromophenyl)-1',2',4a’,5',6',7',8',8a’,9',9a’-decahydrospiro[indeno[1,2-b]quinoxaline-11,3'-pyrrolo[1,2-a]indol]-2'-yl)methanone] | 77 ± 1 nM | 87 ± 3 nM | 0.885 |  |  |  |
| O=C(c1nc2ccccc2[nH]1)[C@H]1[C@H](c2cccs2)[C@H]2CCCN2[C@@]12c1ccccc1-c1nc3ccccc3nc12 [Compound 4g, (1H-Benzo[d]imidazol-2-yl)((1'S,2'S,7a’R,11R)-1'-(thiophen-2-yl)-1',2',5',6',7',7a’-hexahydrospiro[indeno[1,2-b]quinoxaline-11,3'-pyrrolizin]-2'-yl)methanone] | 252 ± 1 nM | 182 ± 4 nM | 1.384 |  |  |  |
| O=C(c1nc2ccccc2[nH]1)[C@H]1[C@H](c2ccccc2)C2CC3CCCCC3N2[C@@]12c1ccccc1-c1nc3ccccc3nc12 (stereo partly drawn) [Compound 6h, (1H-Benzo[d]imidazol-2-yl)((1'R,2'S,11R)-1'-phenyl-1',2',4a’,5',6',7',8',8a’,9',9a’-decahydrospiro[indeno[1,2-b]quinoxaline-11,3'-pyrrolo[1,2-a]indol]-2'-yl)methanone] | 173 ± 1 nM | 202 ± 6 nM | 0.856 |  |  |  |
| O=C(c1nc2ccccc2[nH]1)[C@H]1[C@H](c2ccc(Cl)cc2Cl)[C@H]2CCCN2[C@@]12c1ccccc1-c1nc3ccccc3nc12 [Compound 4b, (1H-Benzo[d]imidazol-2-yl)((1'R,2'S,7a’R,11R)-1'-(2,4-dichlorophenyl)-1',2',5',6',7',7a’-hexahydrospiro[indeno[1,2-b]quinoxaline-11,3'-pyrrolizin]-2'-yl)methanone] | 887 ± 11 nM | 225 ± 5 nM | 3.942 |  |  |  |
| O=C(c1nc2ccccc2[nH]1)[C@H]1[C@H](c2ccc(F)cc2)C2CC3CCCCC3N2[C@@]12c1ccccc1-c1nc3ccccc3nc12 (stereo partly drawn) [Compound 6c, (1H-Benzo[d]imidazol-2-yl)((1'R,2'S,11R)-1'-(4-fluorophenyl)-1',2',4a’,5',6',7',8',8a’,9',9a’-decahydrospiro[indeno[1,2-b]quinoxaline-11,3'-pyrrolo[1,2-a]indol]-2'-yl)methanone] | 168 ± 19 nM | 139 ± 3 nM | 1.208 |  |  |  |
| O=C(c1nc2ccccc2[nH]1)[C@H]1[C@H](c2ccco2)[C@H]2CCCN2[C@@]12c1ccccc1-c1nc3ccccc3nc12 [Compound 4a, (1H-Benzo[d]imidazol-2-yl)((1'S,2'S,7a’R,11R)-1'-(furan-2-yl)-1',2',5',6',7',7a’-hexahydrospiro[indeno[1,2-b]quinoxaline-11,3'-pyrrolizin]-2'-yl)methanone] | 607 ± 50 nM | 82 ± 2 nM | 7.402 |  |  |  |
| O=c1[nH]cc(F)c(=O)[nH]1 [Compound 5-Fu, 5-fluorouracil, reference compound] | 4190 ± 168 nM | 3780 ± 520 nM | 1.107 |  |  |  |
| O=C(c1nc2ccccc2[nH]1)[C@H]1[C@H](c2ccc(Cl)cc2Cl)C2CC3CCCCC3N2[C@@]12c1ccccc1-c1nc3ccccc3nc12 (stereo partly drawn) [Compound 6b, (1H-Benzo[d]imidazol-2-yl)((1'R,2'S,11R)-1'-(2,4-dichlorophenyl)-1',2',4a’,5',6',7',8',8a’,9',9a’-decahydrospiro[indeno[1,2-b]quinoxaline-11,3'-pyrrolo[1,2-a]indol]-2'-yl)methanone] | 359 ± 8 nM | 54 ± 8 nM | 6.648 | 70.72 ± 2.8% | 177 nM | 70.7% |
| O=C(c1nc2ccccc2[nH]1)[C@H]1[C@H](c2cccc(F)c2)[C@H]2CCCN2[C@@]12c1ccccc1-c1nc3ccccc3nc12 [Compound 4e, (1H-Benzo[d]imidazol-2-yl)((1'R,2'S,7a’R,11R)-1'-(3-fluorophenyl)-1',2',5',6',7',7a’-hexahydrospiro[indeno[1,2-b]quinoxaline-11,3'-pyrrolizin]-2'-yl)methanone] | 1100 ± 205 nM | 321 ± 5 nM | 3.429 |  |  |  |
| O=C(c1nc2ccccc2[nH]1)[C@H]1[C@H](c2ccc(F)cc2)[C@H]2CCCN2[C@@]12c1ccccc1-c1nc3ccccc3nc12 [Compound 4c, (1H-Benzo[d]imidazol-2-yl)((1'R,2'S,7a’R,11R)-1'-(4-fluorophenyl)-1',2',5',6',7',7a’-hexahydrospiro[indeno[1,2-b]quinoxaline-11,3'-pyrrolizin]-2'-yl)methanone] | 217 ± 7 nM | 206 ± 9 nM | 1.053 |  |  |  |
| O=C(c1nc2ccccc2[nH]1)[C@H]1[C@H](c2cccc(F)c2)C2CC3CCCCC3N2[C@@]12c1ccccc1-c1nc3ccccc3nc12 (stereo partly drawn) [Compound 6e, (1H-Benzo[d]imidazol-2-yl)((1'R,2'S,11R)-1'-(3-fluorophenyl)-1',2',4a’,5',6',7',8',8a’,9',9a’-decahydrospiro[indeno[1,2-b]quinoxaline-11,3'-pyrrolo[1,2-a]indol]-2'-yl)methanone] | 114 ± 3 nM | 137 ± 16 nM | 0.832 |  |  |  |
| COc1ccc([C@@H]2C3CC4CCCCC4N3[C@@]3(c4ccccc4-c4nc5ccccc5nc43)[C@H]2C(=O)c2nc3ccccc3[nH]2)cc1 (stereo partly drawn) [Compound 6f, (1H-Benzo[d]imidazol-2-yl)((1'R,2'S,11R)-1'-(4-methoxyphenyl)-1',2',4a’,5',6',7',8',8a’,9',9a’-decahydrospiro[indeno[1,2-b]quinoxaline-11,3'-pyrrolo[1,2-a]indol]-2'-yl)methanone] | 549 ± 10 nM | 107 ± 2 nM | 5.130 |  |  |  |
| O=C(c1nc2ccccc2[nH]1)[C@H]1[C@H](c2ccccc2)[C@H]2CCCN2[C@@]12c1ccccc1-c1nc3ccccc3nc12 [Compound 4h, (1H-Benzo[d]imidazol-2-yl)((1'R,2'S,7a’R,11R)-1'-phenyl-1',2',5',6',7',7a’-hexahydrospiro[indeno[1,2-b]quinoxaline-11,3'-pyrrolizin]-2'-yl)methanone] | 193 ± 10 nM | 177 ± 3 nM | 1.090 |  |  |  |
| O=C(c1nc2ccccc2[nH]1)[C@H]1[C@H](c2ccc(Br)cc2)[C@H]2CCCN2[C@@]12c1ccccc1-c1nc3ccccc3nc12 [Compound 4d, (1H-Benzo[d]imidazol-2-yl)((1'R,2'S,7a’R,11R)-1'-(4-bromophenyl)-1',2',5',6',7',7a’-hexahydrospiro[indeno[1,2-b]quinoxaline-11,3'-pyrrolizin]-2'-yl)methanone] | 176 ± 2 nM | 135 ± 2 nM | 1.303 |  |  |  |
| O=C(c1nc2ccccc2[nH]1)[C@H]1[C@H](c2cccs2)C2CC3CCCCC3N2[C@@]12c1ccccc1-c1nc3ccccc3nc12 (stereo partly drawn) [Compound 6g, (1H-Benzo[d]imidazol-2-yl)((1'S,2'S,11R)-1'-(thiophen-2-yl)-1',2',4a’,5',6',7',8',8a’,9',9a’-decahydrospiro[indeno[1,2-b]quinoxaline-11,3'-pyrrolo[1,2-a]indol]-2'-yl)methanone] | 164 ± 60 nM | 84 ± 4 nM | 1.952 |  |  |  |
| O=C(c1nc2ccccc2[nH]1)[C@H]1[C@H](c2ccco2)C2CC3CCCCC3N2[C@@]12c1ccccc1-c1nc3ccccc3nc12 (stereo partly drawn) [Compound 6a, (1H-Benzo[d]imidazol-2-yl)((1'S,2'S,11R)-1'-(furan-2-yl)-1',2',4a’,5',6',7',8',8a’,9',9a’-decahydrospiro[indeno[1,2-b]quinoxaline-11,3'-pyrrolo[1,2-a]indol]-2'-yl)methanone] | 112 ± 1 nM | 98 ± 6 nM | 1.142 |  |  |  |
